From ChEMBL document CHEMBL4477166, “18β-Glycyrrhetinic Acid Derivatives Possessing a Trihydroxylated A Ring Are Potent Gram-Positive Antibacterial Agents” (2016)
Converted amounts (≈) assume the structure as drawn. The source made the active and inactive calls. No cut-off for these calls is given here.

Tests used:
Bacillus subtilis [1] = test: Antibacterial activity against Bacillus subtilis ATCC 6051 by microdilution assay; assay type: functional
Outline: (§1)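 Turbidimetric broth microdilution. Log-phase cells were washed and resuspended in broth (LB at 37 °C for B. subtilis and S. aureus; oat bran broth at 28 °C for S. scabies) and seeded at 1 × 10⁵ CFU/mL. Twofold serial dilutions were made with DMSO ≤1% (v/v). A620 was read, then plates were incubated with vigorous shaking. MIC was the lowest concentration with no apparent growth versus vehicle-only medium without cells. Run in triplicate.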

Streptomyces scabiei [2] = test: Antibacterial activity against Streptomyces scabiei CGMCC4.7610246 by microdilution assay; assay type: functional; outline: as §1
Staphylococcus aureus [3] = test: Antibacterial activity against Staphylococcus aureus ATCC 25923 by microdilution assay; assay type: functional; outline: as §1
Staphylococcus aureus [4] = test: Antibacterial activity against methicillin-resistant Staphylococcus aureus by microdilution assay; assay type: functional
Outline: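 Log-phase cells seeded at 1 × 10⁵ CFU/mL. Twofold serial dilutions made in broth with DMSO cosolvent, at most 1% v/v. Turbidity read at 620 nm before and after incubation with vigorous shaking. MIC is the lowest concentration with no apparent growth versus the medium-plus-vehicle control. Run in triplicate.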

Escherichia coli = test: Antibacterial activity against Escherichia coli at 100 uM measured after 5 to 6 hrs by microdilution assay; assay type: functional, organism-based
Pseudomonas aeruginosa [5] = test: Antibacterial activity against Pseudomonas aeruginosa at 100 uM measured after 5 to 6 hrs by microdilution assay; assay type: functional, organism-based
Pseudomonas aeruginosa [6] = test: Antibacterial activity against multi-drug resistant Pseudomonas aeruginosa at 100 uM measured after 5 to 6 hrs by microdilution assay; assay type: functional, organism-based
Outline: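 Log-phase cells seeded at 1 × 10⁵ CFU/mL. Single-dose screen at 100 μM, with DMSO cosolvent at most 1% v/v. Growth measured turbidimetrically at 620 nm, before and after incubation with vigorous shaking.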

Bacillus subtilis [7] = test: Antibacterial activity against Bacillus subtilis ATCC 6051 by time-kill analysis; assay type: functional, organism-based
Outline: (§2)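 Time-kill in LB at 37 °C. B. subtilis or S. aureus suspensions were set at 5 × 10⁵ CFU/mL and exposed to 0.5×, 1×, 2× and 4× MIC alongside negative and positive controls. Samples of 1 mL were taken at 0, 2, 4, 6, 8, 12 and 24 h, serially diluted and plated for viable counts, and survival was calculated. Three repeats.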

Streptomyces scabiei [8] = test: Antibacterial activity against Streptomyces scabiei CGMCC4.7610246 by time-kill analysis; assay type: functional, organism-based
Outline: (§3)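 Killing kinetics for S. scabies in oat bran broth at 28 °C, starting at 5 × 10⁵ CFU/mL. Exposure was 0.5×, 1×, 2× or 4× MIC, with negative and positive controls. Samples of 1 mL were withdrawn at 0, 4, 8, 16, 24 and 36 h, serially diluted and plated, and survival was calculated from colony counts. Performed in triplicate.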

Staphylococcus aureus [9] = test: Antibacterial activity against Staphylococcus aureus ATCC 25923 by time-kill analysis; assay type: functional, organism-based; outline: as §2
Bacillus subtilis [10] = test: Antibacterial activity against Bacillus subtilis ATCC 6051 at 0.5 times MIC by time-kill analysis; assay type: functional, organism-based; outline: as §2
Streptomyces scabiei [11] = test: Antibacterial activity against Streptomyces scabiei CGMCC4.7610246 at 0.5 times MIC by time-kill analysis; assay type: functional, organism-based; outline: as §3
Staphylococcus aureus [12] = test: Antibacterial activity against Staphylococcus aureus ATCC 25923 at 0.5 times MIC by time-kill analysis; assay type: functional, organism-based; outline: as §2
Bacillus subtilis [13] = test: Upregulation of ykuD expression in Bacillus subtilis ATCC 6051 at 0.5 times MIC by qRT-PCR analysis; assay type: functional, organism-based
Outline: (§4)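 Bacteria were grown in broth with compound at 0.5 × MIC or vehicle to exponential phase (OD620 = 0.4) and then pelleted. Total RNA was reverse-transcribed, and SYBR-based real-time PCR was run against housekeeping genes. Relative expression versus control was calculated by 2^−ΔΔCT. Mean ± SEM, n = 3, significance at p < 0.05.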

Bacillus subtilis [14] = test: Upregulation of lytF expression in Bacillus subtilis ATCC 6051 at 0.5 times MIC by qRT-PCR analysis; assay type: functional, organism-based; outline: as §4
Staphylococcus aureus [15] = test: Effect on lytM expression in Staphylococcus aureus ATCC 25923 at 0.5 times MIC by qRT-PCR analysis; assay type: functional, organism-based; outline: as §4
Staphylococcus aureus [16] = test: Inhibition of lytM expression in methicillin-resistant Staphylococcus aureus at 0.5 times MIC by qRT-PCR analysis; assay type: functional, organism-based
Outline: (§5)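 MRSA grown in broth containing either 0.5 × MIC of test compound or vehicle alone. Cells harvested at exponential phase (OD₆₂₀ = 0.4). Total RNA reverse-transcribed, then SYBR-based real-time PCR run. Relative expression computed by the 2^−ΔΔCT method against the vehicle control or the parent-acid-treated group. Mean ± SEM, n = 3; significance set at p < 0.05.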

Staphylococcus aureus [17] = test: Increase in fmhB expression in Staphylococcus aureus ATCC 25923 at 0.5 times MIC by qRT-PCR analysis relative to control; assay type: functional, organism-based; outline: as §4
Staphylococcus aureus [18] = test: Increase in fmhB expression in Staphylococcus aureus ATCC 25923 at 0.5 times MIC by qRT-PCR analysis relative to 18-beta-glycyrrhetinic acid; assay type: functional, organism-based; outline: as §4
Staphylococcus aureus [19] = test: Increase in fmhB expression in methicillin-resistant Staphylococcus aureus at 0.5 times MIC by qRT-PCR analysis relative to control; assay type: functional, organism-based; outline: as §5
Staphylococcus aureus [20] = test: Increase in fmhB expression in Staphylococcus aureus at 0.5 times MIC by qRT-PCR analysis relative to 18-beta-glycyrrhetinic acid; assay type: functional, organism-based; outline: as §4
Bacillus subtilis [21] = test: Reduction in mmD expression in Bacillus subtilis ATCC 6051 at 0.5 times MIC by qRT-PCR analysis relative to control; assay type: functional, organism-based; outline: as §4
Staphylococcus aureus [22] = test: Reduction in narG expression in Staphylococcus aureus ATCC 25923 at 0.5 times MIC by qRT-PCR analysis relative to control; assay type: functional, organism-based; outline: as §4
Staphylococcus aureus [23] = test: Reduction in narG expression in methicillin-resistant Staphylococcus aureus at 0.5 times MIC by qRT-PCR analysis relative to control; assay type: functional, organism-based; outline: as §5
Bacillus subtilis [24] = test: Upregulation of yhdT expression in Bacillus subtilis ATCC 6051 at 0.5 times MIC by qRT-PCR analysis relative to control; assay type: functional, organism-based; outline: as §4
Bacillus subtilis [25] = test: Upregulation of yqhB expression in Bacillus subtilis ATCC 6051 at 0.5 times MIC by qRT-PCR analysis relative to control; assay type: functional, organism-based; outline: as §4
Staphylococcus aureus [26] = test: Upregulation of seaR expression in Staphylococcus aureus ATCC 25923 at 0.5 times MIC by qRT-PCR analysis relative to control; assay type: functional, organism-based; outline: as §4
Staphylococcus aureus [27] = test: Upregulation of hla expression in Staphylococcus aureus ATCC 25923 at 0.5 times MIC by qRT-PCR analysis relative to control; assay type: functional, organism-based; outline: as §4
Staphylococcus aureus [28] = test: Inhibition of seaR expression in methicillin-resistant Staphylococcus aureus at 0.5 times MIC by qRT-PCR analysis relative to control; assay type: functional, organism-based; outline: as §5
Staphylococcus aureus [29] = test: Inhibition of hla expression in methicillin-resistant Staphylococcus aureus at 0.5 times MIC by qRT-PCR analysis relative to control; assay type: functional, organism-based; outline: as §5
Staphylococcus aureus [30] = test: Down regulation of mecA gene in methicillin-resistant Staphylococcus aureus at 0.5 times MIC by qRT-PCR analysis relative to control; assay type: functional, organism-based; outline: as §5
Staphylococcus aureus [31] = test: Down regulation of mecA gene in methicillin-resistant Staphylococcus aureus at 0.5 times MIC by qRT-PCR analysis relative to 18-beta-glycyrrhetinic acid; assay type: functional, organism-based; outline: as §5

`CCOC(=O)[C@@]1(C)CC[C@]2(C)CC[C@]3(C)C(=CC[C@@H]4[C@@]5(C)[C@@H](O)[C@H](O)[C@H](O)C(C)(C)[C@@H]5CC[C@]43C)[C@@H]2C1` showed an MIC (Bacillus subtilis [1]) of 2 µg/mL (≈ 3.87 µM), an MIC (Streptomyces scabiei [2]) of 4.1 µg/mL (≈ 7.93 µM) and an MIC (Staphylococcus aureus [3]) of 1 µg/mL (≈ 1.94 µM). The MIC (Staphylococcus aureus [4]) was 1 µg/mL (≈ 1.94 µM), the Activity (Escherichia coli) was “inactive” and the Activity (Pseudomonas aeruginosa [5]) was “inactive”. For the same compound, the Activity (Pseudomonas aeruginosa [6]) was “inactive”, the Activity (Bacillus subtilis [7]) was “Dose-dependent effect” and the Activity (Streptomyces scabiei [8]) was “Dose-dependent effect”. The Activity (Staphylococcus aureus [9]) was “Dose-dependent effect”, the Activity (Bacillus subtilis [10]) was “inactive” and the Activity (Streptomyces scabiei [11]) was “inactive”. The Activity (Staphylococcus aureus [12]) was “inactive”, the Activity (Bacillus subtilis [13]) was “Active” and the Activity (Bacillus subtilis [14]) was “Active”. The Activity (Staphylococcus aureus [15]) was “inactive”, the inhibition (Staphylococcus aureus [16]) was “Active” and the Activity (Staphylococcus aureus [17]) was “Active”. The Activity (Staphylococcus aureus [18]) was “Active”, the Activity (Staphylococcus aureus [19]) was “Active” and the Activity (Staphylococcus aureus [20]) was “Active”. The Activity (Bacillus subtilis [21]) was “Active”, the Activity (Staphylococcus aureus [22]) was “Active” and the Activity (Staphylococcus aureus [23]) was “Active”. For the same compound, the Activity (Bacillus subtilis [24]) was “Active”, the Activity (Bacillus subtilis [25]) was “Active” and the Activity (Staphylococcus aureus [26]) was “Active”. For the same compound, the Activity (Staphylococcus aureus [27]) was “Active”, the inhibition (Staphylococcus aureus [28]) was “Active” and the inhibition (Staphylococcus aureus [29]) was “Active”. For the same compound, the Activity (Staphylococcus aureus [30]) was “Active” and the Activity (Staphylococcus aureus [31]) was “Active”.
